Reference: PubChem BioAssay
Values joined by “and” are separate entries in the source; they are usually repeats but may differ in a detail not shown here. Identical values can stand only once. Active and inactive are the calls of the source. Rule as the data show it, unless noted: active = inhibition above about 30%; inactive = the rest.

Key:
[1] = reduced viability of SK-BR-3 breast cancer cells – cell-based, 24 h, human, pilot screen (AID 572;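 active = viability at or below 10% of carrier control in both of two separate runs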;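 also: compound exposure lasted between 18 and 24 h rather than exactly 24 h; 100% = carrier-treated control wells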); conditions: SK-BR-3 viability, CellTiter-Glo luminescence, at 10 µM, stronger effect = lower value
[2] = HUVEC growth inhibition – cell-based, human, primary screen (AID 575;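 active = viability at or below 30% in both replicate assays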;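 also: 100% = median of untreated cell wells with 0.1% DMSO on each plate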); conditions: HUVEC proliferation, CellTiter-Glo luminescence, 72 h; at 10 µM; stronger effect = lower value
Procedure, shortened: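 Test system – primary HUVEC, no more than 12 passages · Dosing – one dose, 10 µM final, 0.1% DMSO · Times – 72 h treatment at 37 °C · Measured by – ATP-based CellTiter-Glo luminescent read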

[3] = H69AR cell proliferation blockers – human, duplicate replicates, primary screen (AID 580;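 active = viability at or under a set limit in both replicates, limit being median viability minus 3 SD, cut at about 48% in these data, passing the limit was not always enough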;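 also: 100% = mean luminescence of untreated wells and 0% = no signal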); conditions: H69AR lung tumor cells viability, ATP luminescence, 72 h; at 10 µM; stronger effect = lower value
[4] = MRP1 drug-resistance reversers in H69AR cells – cell-based, doxorubicin co-treatment, pilot screen (AID 601;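 active = viability loss from added drug above about 55%, and viability with drug at most 40%, in both replicates, limit read from the data, passing the limit was not always enough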); conditions: CellTiter-Glo, 72 h, at 10 µM; for differential viability (reversal): stronger effect = higher value
[5] = yeast transport mutant growth inhibition pilot in 384-well plates, post-Golgi transport modulator project (AID 636; in the data active = inhibition above about 31%); conditions: absorbance 615 nm, about 18 h, stronger effect = higher value
[6] = growth suppression of yeast trafficking mutant, preliminary HTS, modulators of trafficking downstream of Golgi apparatus project, 1536-format plate, OD 615 nm (AID 637); conditions: yeast transport mutant growth, absorbance 615 nm, 18 h; stronger effect = higher value
[7] = H69AR cells + 2 uM doxorubicin, measured here: viability with 2 uM doxorubicin, stronger effect = lower value
[8] = H69AR cells, compound alone cytotoxicity

Compound | viability [1] | viability [2] | viability [3] | differential viability (reversal) ([4]; H69AR cells + 2 uM doxorubicin) | viability [4, 7] | viability [4, 8] | inhibition [5] | inhibition [6]
Cc1cc(C(=O)Nc2c(C)n(C)n(-c3ccccc3)c2=O)c(C)o1 | 71% (inactive) | 105% (inactive) | 110% (inactive) | 11.8% (inactive) | 98.4% | 110% | -8.08% (inactive) | 4.91% (inactive)
CCOC(=O)CSc1nnc(-c2ccc(NS(=O)(=O)c3ccc(C)cc3)cc2)o1 | 87% (inactive) | 56% (inactive) | 91.5% (inactive) | 5.14% (inactive) | 86.4% | 91.5% | -4.29% (inactive) | -5.67% (inactive)
COc1ccc(OC)c(NC(=O)CS(=O)(=O)c2ccccc2)c1 | 124% (inactive) | 94.7% (inactive) | 86.3% (inactive) | -7.39% (inactive) | 93.7% | 86.3% | -6.3% (inactive) | 0.91% (inactive)
CC1=C(C)C(=O)C(CCCCC#CCCCC#CCO)=C(C)C1=O | 62% (inactive) | 78.8% (inactive) | 56.6% (inactive) | 23.8% (inactive) | 32.8% | 56.6% | 2.99% (inactive) | -1.5% (inactive)
CCN(CC)S(=O)(=O)c1ccc(NC(=O)c2cccc3c2C(=O)N(CCOC)C3)cc1 | 119% (inactive) | 109% (inactive) | 94.4% (inactive) | 9.21% (inactive) | 85.2% | 94.4% | -9.73% (inactive) | -5.45% (inactive)
CC(=O)Nc1c(O)[nH]c2ccccc12 | 105% (inactive) | 102% (inactive) | 93.6% (inactive) | -1.07% (inactive) | 94.7% | 93.6% | -8.49% (inactive) | 6.36% (inactive)
COc1ccc(-c2noc(CCN3C(=O)c4ccccc4C3=O)n2)cc1OC | 140% (inactive) | 105% (inactive) | 93.9% (inactive) | 17.8% (inactive) | 76.1% | 93.9% | -4.03% (inactive) | -1.15% (inactive)
CN(c1ccccc1C(=O)NCC1CCCO1)S(C)(=O)=O (stereo not drawn) | 67% (inactive) | 103% (inactive) | 101% (inactive) | 11.2% (inactive) | 90% | 101% | -4.11% (inactive) | 2.36% (inactive)
Cc1nn(C(=O)c2ccccc2)c2c1C(=O)CC(C)(C)C2 | 76% (inactive) | 95.8% (inactive) | 94.7% (inactive) | 1.29% (inactive) | 93.4% | 94.7% | -7.12% (inactive) | 0.73% (inactive)
Cc1nc2ccc(C(=O)O)cc2c2c1CC(C)S2 (stereo not drawn) | 93% (inactive) | 96.8% (inactive) | 90.8% (inactive) | -2.25% (inactive) | 93.1% | 90.8% | -4.93% (inactive) | 0.55% (inactive)
NS(=O)(=O)c1ccc(NC(=O)CSc2nnc(Cc3cccs3)n2-c2ccccc2)cc1 | 57% (inactive) | 93.6% (inactive) | 93.3% (inactive) | 4.08% (inactive) | 89.2% | 93.3% | -7.53% (inactive) | 2.18% (inactive)
COc1ccc(-n2ncc3c(NCc4cccs4)ncnc32)cc1 | 120% (inactive) | 90.5% (inactive) | 73.3% (inactive) | 17.6% (inactive) | 55.8% | 73.3% | -6.71% (inactive) | -1.64% (inactive)
CCN=C1SC(CC(=O)Nc2ccccc2OCC)C(=O)N1CC (stereo not drawn) | 96% (inactive) | 94.3% (inactive) | 94.5% (inactive) | 8.11% (inactive) | 86.4% | 94.5% | -2.05% (inactive) | -2.74% (inactive)
CC(=O)Nc1c(I)c(NC(C)=O)c(I)c(C(=O)O)c1I | 89% (inactive) | 98.4% (inactive) | 103% (inactive) | 1.03% (inactive) | 102% | 103% | -0.13% (inactive) | -3% (inactive)
CCCC(=O)Nc1nnc(CC(=O)N2CCCC2)s1 | 90% (inactive) | 113% (inactive) | 96.9% (inactive) | 7.37% (inactive) | 89.5% | 96.9% | -9.73% (inactive) | -5.27% (inactive)
O=C(CN1CCSCC1)N1CCc2[nH]c3ccc(Br)cc3c2C1 | 84% (inactive) | 69.7% (inactive) | 88.6% (inactive) | 7.04% (inactive) | 81.5% | 88.6% | -4.93% (inactive) | 2.18% (inactive)
Cc1ccc(-c2ccc(SCC(=O)Nc3nonc3C)nn2)cc1 | 94% (inactive) | 81.8% (inactive) | 88.8% (inactive) | -4.68% (inactive) | 93.5% | 88.8% | -7.57% (inactive) | -0.55% (inactive)
CCOc1ccc(NS(=O)(=O)c2ccc(OCC(=O)N3CCCC3)cc2)cc1 | 92% (inactive) | 102% (inactive) | 88.7% (inactive) | 3.44% (inactive) | 85.2% | 88.7% | 1.51% (inactive) | -4.84% (inactive)

Compound | viability [1] | viability [2] | viability [3] | differential viability (reversal) ([4]; H69AR cells + 2 uM doxorubicin) | viability [4, 7] | viability [4, 8] | inhibition [5] | inhibition [6]
O=S(=O)(c1cccc(S(=O)(=O)N2CCC(N3CCCCC3)CC2)c1)N1CCOCC1 | 103% (inactive) | 98.9% (inactive) | 93.6% (inactive) | 9.45% (inactive) | 84.2% | 93.6% | -0.78% (inactive) | -2.95% (inactive)
CN1[C@@H]2CC(OC(=O)[C@H](CO)c3ccccc3)C[C@H]1[C@@H]1O[C@@H]12 (stereo partly drawn) | 104% (inactive) | 96.7% (inactive) | 102% (inactive) | 6.26% (inactive) | 95.3% | 102% | -2.08% (inactive) | -2.83% (inactive)
COC(=O)Nc1ccc(S(=O)(=O)N2CCCCCC2)cc1 | 99% (inactive) | 93.7% (inactive) | 80.3% (inactive) | -10.7% (inactive) | 91% | 80.3% | -10.1% (inactive) | -2% (inactive)
CCN(CC)c1ccc(C(=O)n2cnc3ccccc32)cc1 | 111% (inactive) | 61.5% (inactive) | 15.1% (active) | -53.7% (inactive) | 68.8% | 15.1% | -3.33% (inactive) | -2% (inactive)
O=C(NCc1nc2ccccc2[nH]1)c1ccc(Cl)c(S(=O)(=O)N2CCCC2)c1 | 99% (inactive) | 79.2% (inactive) | 96.8% (inactive) | -3.96% (inactive) | 101% | 96.8% | 0.55% (inactive) | -4.35% (inactive)
CCOc1ccc(S(=O)(=O)Nc2ccc(Cl)cn2)c(C)c1C | 121% (inactive) | 91% (inactive) | 87.6% (inactive) | -2.8% (inactive) | 90.4% | 87.6% | -5.06% (inactive) | 4.43% (inactive)
Cn1nc(C(C)(C)C)cc1C(=O)NCc1ccc(N2CCCC2=O)cc1 | 87% (inactive) | 15.1% (active) | 99% (inactive) | -3.59% (inactive) | 103% | 99% | -5.34% (inactive) | 0.91% (inactive)
CCOC(=O)C1CSC(CC(=O)Nc2ccc(Cl)cc2)C(=O)N1 (stereo not drawn) | 86% (inactive) | 111% (inactive) | 103% (inactive) | 11.6% (inactive) | 91.4% | 103% | 0% (inactive) | -3.64% (inactive)
CN1C(=O)c2oc3ccccc3c(=O)c2C1c1ccccn1 (stereo not drawn) | 105% (inactive) | 87% (inactive) | 106% (inactive) | 11% (inactive) | 94.8% | 106% | -6.58% (inactive) | -1.09% (inactive)
O=C(Cn1c(-c2cncs2)nc2ccccc21)NC1CCCC1 | 96% (inactive) | 103% (inactive) | 106% (inactive) | 19.1% (inactive) | 86.5% | 106% | -4.05% (inactive) | 5.09% (inactive)
CC(=O)OC1CSc2nc3ccccc3n2C1 (stereo not drawn) | 84% (inactive) | 111% (inactive) | 93.4% (inactive) | 7.46% (inactive) | 85.9% | 93.4% | -8.11% (inactive) | 3.45% (inactive)
CSc1ccccc1NC(=O)CN(c1ccccc1)S(=O)(=O)N(C)C | 83% (inactive) | 98.3% (inactive) | 87.7% (inactive) | 2.04% (inactive) | 85.7% | 87.7% | -8.49% (inactive) | 0.18% (inactive)
Cc1ccc2c(C)nc(NC3=NCN(C(C)C)CN3)nc2c1 | 106% (inactive) | 94.3% (inactive) | 84.3% (inactive) | -15.4% (inactive) | 99.7% | 84.3% | -5.89% (inactive) | 0.48% (inactive)
COc1ccccc1NC(=O)NC(N)=O | 102% (inactive) | 87.7% (inactive) | 96.4% (inactive) | 1.88% (inactive) | 94.5% | 96.4% | -5.89% (inactive) | 7.64% (inactive)
CCc1ccc(NC(=O)CS(=O)CC(=O)NC(C)CCc2ccco2)cc1 (stereo not drawn) | 120% (inactive) | 93.1% (inactive) | 106% (inactive) | 11.5% (inactive) | 94.3% | 106% | -1.56% (inactive) | -4.59% (inactive)
COc1ccc(-c2noc(CSc3nc4ccccc4c(=O)n3-c3ccccc3)n2)cc1OC | 69% (inactive) | 110% (inactive) | 87.1% (inactive) | 6.39% (inactive) | 80.7% | 87.1% | -9.04% (inactive) | -0.55% (inactive)
CC(C)c1cc(C(=O)Nc2cccnc2)no1 | 110% (inactive) | 105% (inactive) | 97.3% (inactive) | -0.865% (inactive) | 98.2% | 97.3% | -7.73% (inactive) | -0.18% (inactive)
Nc1nc(Cl)nc2c1ncn2[C@H]1C[C@H](O)[C@@H](CO)O1 | 116% (inactive) and 105% (inactive) | 67% (inactive) and 36.3% (inactive) | 93.8% (inactive) | -9.28% (inactive) and -31.8% (inactive) | 103% and 81.2% | 93.8% and 49.4% | 2.34% (inactive) and 0.52% (inactive) | 1% (inactive) and -1% (inactive)
